Assay results of several laboratories.
Lines come from different studies, so protocols differ.
Genome polyprotein protease: Genome polyprotein, protease (ZIKV, UniProt A0A024B7W1)
CTSB: Cathepsin B (CTSB, Homo sapiens, UniProt P07858)
SCN5A: Sodium channel protein type 5 subunit alpha (SCN5A, Homo sapiens, UniProt Q14524)

SMILES	target	observed	mode	method	pH	IC50
Nc1ncnc2c1ncn2[C@@H]1O[C@H](COP(=O)(O)OP(=O)(O)OP(=O)(O)O)[C@@H](O)[C@H]1O	Heat shock cognate 71 kDa protein (HSPA8, Homo sapiens, UniProt P11142)	ligand displacement	–	FP	–	0.2 µM
CC(C)C[C@H]1C(=O)N2CCC[C@H]2[C@]2(O)O[C@](NC(=O)[C@@H]3C=C4c5cccc6[nH]c(Br)c(c56)C[C@H]4N(C)C3)(C(C)C)C(=O)N12	5-hydroxytryptamine receptor 7 (HTR7, Homo sapiens, UniProt P34969)	cAMP	antagonist	–	–	0.08 µM
COCCn1c2nc(=O)n(-c3ccccc3)c(=O)c-2nc2ccccc21	Genome polyprotein, methyltransferase (ZIKV, UniProt A0A024B7W1)	enzyme activity	inhibitor	TR-FRET	–	6.8 µM
C[C@@H]1O[C@@H](OC[C@H]2O[C@@H](Oc3c(-c4ccc(O)c(O)c4)oc4cc(O)cc(O)c4c3=O)[C@H](O)[C@@H](O)[C@@H]2O)[C@H](O)[C@H](O)[C@H]1O	Genome polyprotein protease	enzyme activity	inhibitor	FRET	pH 7	104 µM
O=c1c2ccccc2[nH]c(=S)n1-c1ccccc1	CTSB	enzyme activity	inhibitor	–	–	76.7 µM
COc1cc2oc(-c3ccc(O)c(O)c3)cc(=O)c2c(O)c1O	Genome polyprotein protease	enzyme activity	inhibitor	–	pH 8.5	5 µM
C[C@H](N)Cn1ncc2ccc3c(c21)CCCO3	Alpha-1A adrenergic receptor (Adra1a, Rattus norvegicus, UniProt P43140)	ligand displacement	–	radioligand	–	100 µM
COc1c(-c2ccccc2)oc2c(ccc3occc32)c1=O	Cyclin-dependent kinase 2, with cyclin E1 (CDK2, Homo sapiens, UniProt P24941)	enzyme activity	inhibitor	ADP detection	–	> 10 µM
CC(C)[C@H](NC(=O)[C@H](CCCNC(=N)N)NC(=O)N[C@@H](Cc1ccccc1)C(=O)O)C(=O)N[C@H](C=O)CCCNC(=N)N	CTSB	enzyme activity	inhibitor	fluorescence	pH 5.5	0.00822 µM
COc1cc(C(=O)N2CC[C@@H](O)[C@@H](N)C2)cc2nc(-c3cc4ccccc4n3CC3CC3)n(C)c12	SCN5A	ion current	inhibitor	–	–	39.8 µM
C[C@H]1COCCN1c1nc(NCc2cccnc2C(F)(F)F)c2cccnc2n1	SCN5A	ion current	inhibitor	–	–	> 33 µM
Cc1ccc(-c2ncn(-c3ccc(Nc4nccc(-c5cccc(N6CCOCC6)c5)n4)cc3)n2)cn1	Mitogen-activated protein kinase 10 (MAPK10, Homo sapiens, UniProt P53779)	enzyme activity	inhibitor	–	–	0.159 µM
COc1ncccc1NS(=O)(=O)c1ccc(S(=O)(=O)F)c2c1CCNC2	RALB (Homo sapiens, UniProt P11234, Y82F)	cell-free assay	inhibitor	fluorescence	–	> 100 µM
N=C1CCCN1Cc1[nH]c(=O)[nH]c(=O)c1F	Thymidine phosphorylase (Homo sapiens, UniProt P19971)	enzyme activity	inhibitor	–	–	0.009 µM
CC1=NCCc2c1[nH]c1cc(O)ccc21	Receptor-type tyrosine-protein phosphatase C (PTPRC, Homo sapiens, UniProt P08575)	enzyme activity	inhibitor	fluorescence	–	14 µM
